Test system: not listed separately
Assay: Cytotoxicity against human nasopharyngeal carcinoma BM-1
Type: functional
In short: (§1)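 XTT-tetrazolium growth assay, cells exposed 72 h to six to seven concentrations per compound. Phenazine methosulfate-XTT added for 6 h at 37 °C, then absorbance read at 450 and 630 nm. IC50 derived from median-effect plot of dose-effect data.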

In order of rising IC50:
1. CCOC(=O)Nc1cc(COC(=O)CCC(=O)Nc2cc(C(=O)NCCN(C)C)n(C)c2)cc(Nc2c3ccccc3nc3ccccc23)c1  80 nM
2. CCOC(=O)Nc1cc(CO)cc(Nc2c3ccccc3nc3ccccc23)c1  380 nM
3. CCOC(=O)Nc1cc(COC(=O)CCCC(=O)Nc2cc(C(=O)Nc3cc(C(=O)NCCN(C)C)n(C)c3)n(C)c2)cc(Nc2c3ccccc3nc3ccccc23)c1  490 nM
4. Nc1cc(CO)cc(Nc2c3ccccc3nc3ccccc23)c1  860 nM
5. CN(C)CCNC(=O)c1cc(NC(=O)CCCC(=O)Nc2cc(CO)cc(Nc3c4ccccc4nc4ccccc34)c2)cn1C  73300 nM

Test system: CCRF-CEM
Assay: Cytotoxicity against human T-cell acute lymphocytic leukemia CCRF-CEM
Type: functional, cell-based
In short: as §1

In order of falling IC50:
1. CCOC(=O)Nc1cc(COC(=O)CCC(=O)Nc2cc(C(=O)NCCN(C)C)n(C)c2)cc(Nc2c3ccccc3nc3ccccc23)c1  6850 nM
2. CCOC(=O)Nc1cc(COC(=O)CCCC(=O)Nc2cc(C(=O)Nc3cc(C(=O)NCCN(C)C)n(C)c3)n(C)c2)cc(Nc2c3ccccc3nc3ccccc23)c1  2040 nM
3. Nc1cc(CO)cc(Nc2c3ccccc3nc3ccccc23)c1  360 nM
4. CCOC(=O)Nc1cc(CO)cc(Nc2c3ccccc3nc3ccccc23)c1  57 nM

Test system: not listed separately
Assay: Cytotoxicity against human Glioblastoma multiformi DBTRG
Type: functional
In short: as §1

In order of rising IC50:
1. CCOC(=O)Nc1cc(COC(=O)CCC(=O)Nc2cc(C(=O)NCCN(C)C)n(C)c2)cc(Nc2c3ccccc3nc3ccccc23)c1  800 nM
2. Nc1cc(CO)cc(Nc2c3ccccc3nc3ccccc23)c1  3500 nM
3. CCOC(=O)Nc1cc(CO)cc(Nc2c3ccccc3nc3ccccc23)c1  5000 nM
4. CCOC(=O)Nc1cc(COC(=O)CCCC(=O)Nc2cc(C(=O)Nc3cc(C(=O)NCCN(C)C)n(C)c3)n(C)c2)cc(Nc2c3ccccc3nc3ccccc23)c1  7500 nM
5. CN(C)CCNC(=O)c1cc(NC(=O)CCCC(=O)Nc2cc(CO)cc(Nc3c4ccccc4nc4ccccc34)c2)cn1C  73600 nM

Test system: Nucleic Acid
Assay: Percentage of protein-linked DNA breaks.
Type: functional
Design: concentration or dose not given beside the values
In short: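 Log-phase cells labeled 24 h with [14C]-thymidine, trypsinized, resuspended at 5 × 10⁵ cells/mL and shaken 1 h at 37 °C in suspension. Drug at 10 μM added for 0.5 h. Protein-linked DNA breaks quantified by potassium-SDS coprecipitation and reported as percentage.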

In order of falling Activity:
1. CCOC(=O)Nc1cc(COC(=O)CCC(=O)Nc2cc(C(=O)NCCN(C)C)n(C)c2)cc(Nc2c3ccccc3nc3ccccc23)c1  16.5%
2. CCOC(=O)Nc1cc(CO)cc(Nc2c3ccccc3nc3ccccc23)c1  15%
3. CCOC(=O)Nc1cc(COC(=O)CCCC(=O)Nc2cc(C(=O)Nc3cc(C(=O)NCCN(C)C)n(C)c3)n(C)c2)cc(Nc2c3ccccc3nc3ccccc23)c1  4.2%
4. CN(C)CCNC(=O)c1cc(NC(=O)CCCC(=O)Nc2cc(CO)cc(Nc3c4ccccc4nc4ccccc34)c2)cn1C  0%

Test system: Nucleic Acid
Assay: Percentage of protein-linked DNA breaks; Not determined
Type: functional

With `Nc1cc(CO)cc(Nc2c3ccccc3nc3ccccc23)c1` the Activity was 10.5%.

Test system: HONE1 cell line
Assay: Cytotoxicity against human nasopharyngeal carcinoma HONE-1
Type: functional, cell-based
In short: as §1

In order of falling IC50:
1. CN(C)CCNC(=O)c1cc(NC(=O)CCCC(=O)Nc2cc(CO)cc(Nc3c4ccccc4nc4ccccc34)c2)cn1C  39000 nM
2. Nc1cc(CO)cc(Nc2c3ccccc3nc3ccccc23)c1  310 nM
3. CCOC(=O)Nc1cc(COC(=O)CCCC(=O)Nc2cc(C(=O)Nc3cc(C(=O)NCCN(C)C)n(C)c3)n(C)c2)cc(Nc2c3ccccc3nc3ccccc23)c1  130 nM
4. CCOC(=O)Nc1cc(CO)cc(Nc2c3ccccc3nc3ccccc23)c1  70 nM
5. CCOC(=O)Nc1cc(COC(=O)CCC(=O)Nc2cc(C(=O)NCCN(C)C)n(C)c2)cc(Nc2c3ccccc3nc3ccccc23)c1  60 nM

Test system: HT-29
Assay: Cytotoxicity against human colon HT-29 cell line
Type: functional, cell-based
In short: as §1

Compared with `Nc1cc(CO)cc(Nc2c3ccccc3nc3ccccc23)c1`, `CCOC(=O)Nc1cc(CO)cc(Nc2c3ccccc3nc3ccccc23)c1` is 1.8-fold lower in IC50: 880 nM for the first, 480 nM for the second. The second is the more potent here.

Compared with `CCOC(=O)Nc1cc(COC(=O)CCC(=O)Nc2cc(C(=O)NCCN(C)C)n(C)c2)cc(Nc2c3ccccc3nc3ccccc23)c1`, `CCOC(=O)Nc1cc(COC(=O)CCCC(=O)Nc2cc(C(=O)Nc3cc(C(=O)NCCN(C)C)n(C)c3)n(C)c2)cc(Nc2c3ccccc3nc3ccccc23)c1` is 2.8-fold higher in IC50: 230 nM for the first, 640 nM for the second.

With `CN(C)CCNC(=O)c1cc(NC(=O)CCCC(=O)Nc2cc(CO)cc(Nc3c4ccccc4nc4ccccc34)c2)cn1C` the IC50 was over 100000 nM.

Test system: HepG2
Assay: Cytotoxicity against human hepatoma Hepa-G2
Type: functional, cell-based
In short: as §1

In order of rising IC50:
1. CCOC(=O)Nc1cc(COC(=O)CCC(=O)Nc2cc(C(=O)NCCN(C)C)n(C)c2)cc(Nc2c3ccccc3nc3ccccc23)c1  90 nM
2. CCOC(=O)Nc1cc(CO)cc(Nc2c3ccccc3nc3ccccc23)c1  460 nM
3. CCOC(=O)Nc1cc(COC(=O)CCCC(=O)Nc2cc(C(=O)Nc3cc(C(=O)NCCN(C)C)n(C)c3)n(C)c2)cc(Nc2c3ccccc3nc3ccccc23)c1  630 nM
4. Nc1cc(CO)cc(Nc2c3ccccc3nc3ccccc23)c1  1400 nM
5. CN(C)CCNC(=O)c1cc(NC(=O)CCCC(=O)Nc2cc(CO)cc(Nc3c4ccccc4nc4ccccc34)c2)cn1C  100000 nM

Test system: MX1
Assay: Cytotoxicity against human Breast carcinoma MX-1
Type: functional, cell-based
In short: as §1

In order of rising IC50:
1. CCOC(=O)Nc1cc(COC(=O)CCC(=O)Nc2cc(C(=O)NCCN(C)C)n(C)c2)cc(Nc2c3ccccc3nc3ccccc23)c1  39 nM
2. CCOC(=O)Nc1cc(COC(=O)CCCC(=O)Nc2cc(C(=O)Nc3cc(C(=O)NCCN(C)C)n(C)c3)n(C)c2)cc(Nc2c3ccccc3nc3ccccc23)c1  156 nM

Test system: TSGH
Assay: In vitro cytotoxicity against human TSGH
Type: functional, cell-based
In short: as §1

In order of rising IC50:
1. CCOC(=O)Nc1cc(COC(=O)CCC(=O)Nc2cc(C(=O)NCCN(C)C)n(C)c2)cc(Nc2c3ccccc3nc3ccccc23)c1  80 nM
2. CCOC(=O)Nc1cc(CO)cc(Nc2c3ccccc3nc3ccccc23)c1  340 nM
3. Nc1cc(CO)cc(Nc2c3ccccc3nc3ccccc23)c1  450 nM
4. CCOC(=O)Nc1cc(COC(=O)CCCC(=O)Nc2cc(C(=O)Nc3cc(C(=O)NCCN(C)C)n(C)c3)n(C)c2)cc(Nc2c3ccccc3nc3ccccc23)c1  1200 nM
5. CN(C)CCNC(=O)c1cc(NC(=O)CCCC(=O)Nc2cc(CO)cc(Nc3c4ccccc4nc4ccccc34)c2)cn1C  46800 nM

Reference: ChEMBL document CHEMBL1135825, “Antitumor AHMA linked to DNA minor groove binding agents: synthesis and biological evaluation” (J Med Chem, 2002)
